This is an account of results in ChEMBL document CHEMBL4402551 (Eur J Med Chem, 2020).

Series [1] can be described thus: Inhibition of Influenza A virus (A/Duck/Guangdong/674/2014(H5N6)) Neuraminidase N6 preincubated for 10 mins followed by MUNANA substrate addition and measured after 40 mins by fluorescence method.
Series [2] relates to Influenza A virus. As to the kind of experiment: Antiviral activity against Influenza A virus (A/goose/Guangdong/SH7/2013(H5N1)) infected in chicken embryo fibroblasts assessed as protection against virus-induced cytopathic effect incubated for 48 hrs by CCK8 assay. The format is functional, organism-based. Background: Protection from cytopathic effect is a common read-out in antiviral testing.

Series [3] has as its system Influenza A virus. As to the kind of experiment: Antiviral activity against Influenza A virus (A/Chicken/Hebei/LZF/2014(H5N2)) infected in chicken embryo fibroblasts assessed as protection against virus-induced cytopathic effect incubated for 48 hrs by CCK8 assay. The class given is functional, organism-based.
Series [4] relates to Influenza A virus. Put plainly: Antiviral activity against Influenza A virus (A/Duck/Guangdong/674/2014(H5N6)) infected in chicken embryo fibroblasts assessed as protection against virus-induced cytopathic effect incubated for 48 hrs by CCK8 assay. The class given is functional, organism-based.
Series [5] is described as follows: Cytotoxicity against CEF after 48 hrs by CCK8 assay. The settings on record: chicken, CEF cells. Also noted: species or system Gallus gallus. An outline of the steps: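 Uninfected chicken embryo fibroblasts are given compound, serially diluted 3-fold in DMEM with 1% FBS from a DMSO stock, at 37 °C and 5% CO2 for 48 h. Viability is read as A450 after 90 min with CCK-8 at 37 °C. CC50 is derived as for EC50.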
In general terms: Formazan colour is commonly taken as a measure of viable cells.

For series [6], the system named is Influenza A virus. Put plainly: Antiviral activity against Influenza A virus (A/Chicken/Hebei/LZF/2014(H5N2)) infected in chicken embryonated eggs assessed as chicken embryo survival at 10 mM incubated with virus for 1 hr followed by inoculation and measured after 72 hrs relative to control. The class given is functional.
Series [7] concerns Influenza A virus. Put plainly: Antiviral activity against Influenza A virus (A/Chicken/Hebei/LZF/2014(H5N2)) infected in chicken embryonated eggs assessed as protection against virus-induced chicken embryo death at 2.5 to 0.156 mM incubated with virus for 1 hr followed by inoculation and measured after 72 hrs. The format is functional, organism-based.
Series [8] has as its system Influenza A virus. Put plainly: Antiviral activity against Influenza A virus (A/Chicken/China/415/2013 (H9N2)) infected in chicken embryonated eggs assessed as chicken embryo survival at 10 to 0.625 mM incubated with virus for 1 hr followed by inoculation and measured after 72 hrs relative to control. The class given is functional.
Series [9] concerns Influenza A virus. As to the kind of experiment: Antiviral activity against Influenza A virus (A/Chicken/China/415/2013 (H9N2)) infected in chicken embryonated eggs assessed as chicken embryo survival at 10 to 0.156 mM incubated with virus for 1 hr followed by inoculation and measured after 72 hrs relative to control. The class given is functional.

Active and inactive are the calls of the source. The rule behind the calls is not given here.

In general, IC50 refers to the concentration needed to halve the response being measured. A lower IC50 goes with greater potency in that assay. For the compound `CCC(CC)O[C@@H]1C=C(C(=O)NCCc2cn(Cc3ccc([N+](=O)[O-])cc3)nn2)C[C@H](N)[C@H]1NC(C)=O`, the 50% inhibitory concentration (IC50) in series [1] worked out at 7.6 µM. In general, EC50 refers to the concentration that produces a half-maximal response. For orientation: CC50 means the concentration giving 50% cytotoxicity. A high value points to better tolerance by the cells. For `CCC(CC)O[C@@H]1C=C(C(=O)O)C[C@H](N)[C@H]1NC(C)=O` [OSELTAMIVIR CARBOXYLATE], in [1], inhibition was half-maximal at 0.018 µM (IC50). The figures for the EC50 in the series with Influenza A virus [2], with Influenza A virus [3] and with Influenza A virus [4] were 0.22 µM, 0.18 µM and 0.43 µM, respectively. The same compound registered a CC50 at 48 h in [5] greater than 1000 µM. In addition, the Activity with Influenza A virus [6] is reported as 80%; with Influenza A virus [8], greater than 80%. The result with Influenza A virus [7] was inactive. Take `CCC(CC)O[C@@H]1C=C(C(=O)NCc2cn(Cc3ccc([N+](=O)[O-])cc3)nn2)C[C@H](N)[C@H]1NC(C)=O`: the IC50 in series [1] worked out at 1.17 µM. On the same count and under the same terms, then `CCC(CC)O[C@@H]1C=C(C(=O)NCc2cn(CC(=O)N3CCCC3)nn2)C[C@H](N)[C@H]1NC(C)=O`, with 1.4 µM; and `CCC(CC)O[C@@H]1C=C(C(=O)NCc2cn(Cc3cccc(F)c3)nn2)C[C@H](N)[C@H]1NC(C)=O`, with 2 µM; and `CCC(CC)O[C@@H]1C=C(C(=O)NCc2cn(Cc3ccc(Cl)c(F)c3)nn2)C[C@H](N)[C@H]1NC(C)=O`, with 2.8 µM. In the case of `CCC(CC)O[C@@H]1C=C(C(=O)NCc2cn(Cc3ccc(-c4ccccc4)cc3)nn2)C[C@H](N)[C@H]1NC(C)=O`, the half-inhibitory concentration (IC50) in series [1] was 2.2 µM. Consider `CCC(CC)O[C@@H]1C=C(C(=O)NCc2cn(Cc3cccc([N+](=O)[O-])c3)nn2)C[C@H](N)[C@H]1NC(C)=O`, for which the IC50 in [1] was 2.85 µM.

`CCC(CC)O[C@@H]1C=C(C(=O)NCc2cn(CCc3ccc(Br)cc3)nn2)C[C@H](N)[C@H]1NC(C)=O`: the concentration for half-maximal inhibition (IC50) in series [1] was 6.34 µM. Same read-out and setting: to `CCC(CC)O[C@@H]1C=C(C(=O)NCc2cn(Cc3cccc(Cl)c3)nn2)C[C@H](N)[C@H]1NC(C)=O` belongs 2.56 µM.

For `CCC(CC)O[C@@H]1C=C(C(=O)NCc2cn(Cc3ccccc3[N+](=O)[O-])nn2)C[C@H](N)[C@H]1NC(C)=O`, the IC50 in series [1] was greater than 10 µM. Same read-out and setting: to `CCC(CC)O[C@@H]1C=C(C(=O)NC(C)(C)c2cn(Cc3ccc([N+](=O)[O-])cc3)nn2)C[C@H](N)[C@H]1NC(C)=O` belongs greater than 10 µM; to `CCC(CC)O[C@@H]1C=C(C(=O)NCc2cn(Cc3ccccc3Br)nn2)C[C@H](N)[C@H]1NC(C)=O`, greater than 10 µM; to `CCC(CC)O[C@@H]1C=C(C(=O)NCc2cn(Cc3ccccc3)nn2)C[C@H](N)[C@H]1NC(C)=O`, 1 µM. Turning to `CCC(CC)O[C@@H]1C=C(C(=O)NCc2cn(Cc3ccc(Br)cc3)nn2)C[C@H](N)[C@H]1NC(C)=O`, the IC50 in [1] is 0.16 µM. Besides, the EC50 in the series on Influenza A virus [2] was found to be 2.45 µM; with Influenza A virus [3] it was 0.43 µM; in the series on Influenza A virus [4] it was 2.8 µM. In addition, the CC50 at 48 h in [5] was greater than 1000 µM. Besides, the values for the Activity in the series on Influenza A virus [6] and with Influenza A virus [9] were 20% and greater than 80%, respectively. In addition, the result in the series on Influenza A virus [7] was inactive. In [1], `CCC(CC)O[C@@H]1C=C(C(=O)NCc2cn(CSc3ccccc3)nn2)C[C@H](N)[C@H]1NC(C)=O` showed an IC50 of 4.59 µM. The compound `CCC(CC)O[C@@H]1C=C(C(=O)NCCc2cn(Cc3ccc(Br)cc3)nn2)C[C@H](N)[C@H]1NC(C)=O` returned a half-inhibitory concentration (IC50) in series [1] greater than 10 µM.

Turning to `CCC(CC)O[C@@H]1C=C(C(=O)NCc2cn(CC(=O)N3CCOCC3)nn2)C[C@H](N)[C@H]1NC(C)=O`, in series [1], the midpoint of inhibition, the IC50, lay at 0.79 µM. For the same compound, the EC50 stood at 3.1 µM in the series with Influenza A virus [2], 1 µM in the series on Influenza A virus [3] and 3.78 µM in the series with Influenza A virus [4]. Further, in [5], the cytotoxic concentration (CC50) at 48 h was greater than 1000 µM. With `CCC(CC)O[C@@H]1C=C(C(=O)NCCc2cn([C@H]3C[C@H](n4cc(C)c(=O)[nH]c4=O)O[C@@H]3CO)nn2)C[C@H](N)[C@H]1NC(C)=O`, the half-maximal inhibitory concentration (IC50) in [1] is greater than 10 µM. In the case of `CCC(CC)O[C@@H]1C=C(C(=O)NCc2cn(Cc3ccc(F)cc3)nn2)C[C@H](N)[C@H]1NC(C)=O`, the concentration for half-maximal inhibition (IC50) in series [1] came to 3.2 µM. As to `CCC(CC)O[C@@H]1C=C(C(=O)NC(C)(C)c2cn(Cc3ccc(Br)cc3)nn2)C[C@H](N)[C@H]1NC(C)=O`, the concentration for half-maximal inhibition (IC50) in [1] was greater than 10 µM.

In series [1], `CCC(CC)O[C@@H]1C=C(C(=O)NC(C)(C)c2cn([C@H]3C[C@H](n4cc(C)c(=O)[nH]c4=O)O[C@@H]3CO)nn2)C[C@H](N)[C@H]1NC(C)=O` came in with an IC50 of 0.58 µM. The half-maximal effective concentration (EC50) was 6.28 µM with Influenza A virus [2], 0.53 µM in the series on Influenza A virus [3] and greater than 20 µM in the series with Influenza A virus [4]. The compound also came in with a 50% cytotoxic concentration (CC50) at 48 h in [5] greater than 1000 µM.

In the case of `CCC(CC)O[C@@H]1C=C(C(=O)NCc2cn(Cc3ccccc3Cl)nn2)C[C@H](N)[C@H]1NC(C)=O`, half-maximal inhibition in series [1] (IC50) required 0.13 µM. Further, the concentration giving a half-maximal response (EC50) is 3.32 µM in the series with Influenza A virus [2], 0.47 µM in the series with Influenza A virus [3] and 8.6 µM in the series with Influenza A virus [4]. In [5], this compound showed a cytotoxic concentration (CC50) at 48 h greater than 1000 µM. `CCC(CC)O[C@@H]1C=C(C(=O)NCc2cn([C@H]3C[C@H](n4cc(C)c(=O)[nH]c4=O)O[C@@H]3CO)nn2)C[C@H](N)[C@H]1NC(C)=O` showed an IC50 in series [1] of 0.29 µM. Compound `CCC(CC)O[C@@H]1C=C(C(=O)NCc2cn(CCc3ccccc3)nn2)C[C@H](N)[C@H]1NC(C)=O` had an IC50 in [1] of 0.57 µM. Compound `CCC(CC)O[C@@H]1C=C(C(=O)NCc2cn(Cc3ccc(C)cc3)nn2)C[C@H](N)[C@H]1NC(C)=O` came in with an IC50 in series [1] of 5.5 µM. The same measure, in the same setting: to `CCC(CC)O[C@@H]1C=C(C(=O)NCc2cn(C3CCCCC3)nn2)C[C@H](N)[C@H]1NC(C)=O` belongs 2.01 µM.
